From ChEMBL document CHEMBL1122504, “Heterocyclic Quinones. 4. A new highly cytotoxic drug: 6,7-bis(1-aziridinyl)-5,8-quinazolinedione” (1983)
Several values for one entry are separate records, joined by “and”; a condition that tells them apart may be missing. Identical values can stand only once.

System: L1210
Test: Concentration that decreases the growth rate of the L1210 cells by 50% after 48 hr of culture
Format: functional
Conditions: Mus musculus, L1210, 48 h; read-out: ID50 (the source's name)
In short: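 L1210 leukemia cells cultured with increasing drug concentrations for 48 h at 37 °C under 5% CO2. Percentage inhibition of control growth was fitted by least-squares linear regression against log dose, and the concentration lowering control growth by 50% was estimated from the regression equation.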

IC50	Structure (SMILES)
0.593 µg/mL and 3.12 µM	COC1=CC(=O)c2ncncc2C1=O
0.889 µg/mL and 3.31 µM	COC1=C(Br)C(=O)c2ncncc2C1=O
0.359 µg/mL and 1.48 µM	O=C1C(N2CCCCC2)=CC(=O)c2ncncc21
0.215 µg/mL and 1.05 µM	COC1=C(N)C(=O)c2ncncc2C1=O
